A selection: hits, their analogues and other compounds. The true share with any hit is near 2.9%.
OX1R antag-1 = blocks the human orexin 1 receptor | CHO/OX1R cells, Fluo-8 calcium fluorescence, orexin A | 330,000 tested, 0.43% active | O43613 | inhibition, % at 5 µM | AID 434989;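 active = inhibition above its plate's threshold, mean inhibition of all tested compounds on the plate plus 3 SD, cut at about 37% in these data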;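 note: 0% = orexin A challenge wells and 100% = SB-334867-A antagonist wells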
Target sequence (O43613 whole entry, looked up): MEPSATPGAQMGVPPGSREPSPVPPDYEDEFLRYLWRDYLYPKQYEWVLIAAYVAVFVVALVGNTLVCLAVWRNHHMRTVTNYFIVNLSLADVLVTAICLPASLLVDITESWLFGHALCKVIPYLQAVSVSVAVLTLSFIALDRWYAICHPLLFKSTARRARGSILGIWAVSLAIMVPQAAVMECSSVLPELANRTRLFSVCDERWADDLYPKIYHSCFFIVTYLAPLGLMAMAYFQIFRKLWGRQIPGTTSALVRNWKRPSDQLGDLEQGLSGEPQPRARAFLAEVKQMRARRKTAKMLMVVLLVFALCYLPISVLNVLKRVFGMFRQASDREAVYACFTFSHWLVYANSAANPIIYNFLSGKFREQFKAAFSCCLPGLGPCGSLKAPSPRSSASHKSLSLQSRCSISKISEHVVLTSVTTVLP
CHO-K1 Ca ag = nonselective activator or artifact in parental CHO-K1 cells; Fluo-8 calcium fluorescence; scaled to maximal ATP response, vehicle zero; activation, % at 3 µM; 360,000 tested, 0.48% active; in the data active = activation above about 15%;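 note: untransfected CHO-K1 host cells lacking M1 receptor as counterscreen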
M1 PAM parental = M1 PAM counterscreen hit in parental CHO-K1 cells; ATP EC20, Fluo-8 calcium fluorescence; 0% at ATP EC20, 100% at ATP max; activation, % at 3 µM; 360,000 tested, 0.02% active; AID 602247;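 active = activation above the run cutoff, the mean activation of all test compounds plus 3 SD, cut at about 40% in these data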;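 note: peak over basal fluorescence ratio in a 140 s read after ATP addition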
CHO-K1 Ca antag = M1 antagonist counterscreen hit in parental CHO-K1 cells; ATP-induced calcium, Fluo-8 fluorescence; inhibition, % at 3 µM; 360,000 tested, 0.6% active;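 active = inhibition above a per-plate cutoff, the plate's mean sample inhibition plus 3 SD, cut at about 24% in these data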;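 note: 0% = DMSO plus EC80 ATP and 100% = DMSO alone without ATP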
CHO parental Ca = signal in parental CHO cells, OX1R antagonist counter-screen. parental CHO-K1, ATP-induced calcium, Fluo-8 fluorescence. inhibition, % at 5.6 µM. 330,000 tested, 0.63% active;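 active = inhibition above that plate's mean sample inhibition plus 3 SD, cut at about 26% in these data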;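 note: 0% = ATP-challenged DMSO wells and 100% = DMSO wells without ATP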
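Test system: untransfected parental CHO cell line; also added: ATP stimulus; dosing: 5.6 µM, single dose; signal: calcium-sensitive Fluo-8 fluorescence; measure: percent inhibition of ATP-evoked calcium rise, normalized to controls; benchmarks: low control ATP plus DMSO, high control DMSO only; replication: one well per compound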
OX1R antag-2 = OX1R (human) antagonism; O43613; 330,000 tested, 1.8% active; OX1R-expressing cells, FRET antagonist read-out; inhibition, % at 6.6 µM; AID 485270; in the data active = inhibition mostly above about 38%, no sharp cut-off; inactive = mostly below about 40%;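 note: 0% = agonist challenge alone and 100% = reference antagonist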
Active calls of the source: *; . = no result shown.

SMILES | OX1R antag-1 | CHO-K1 Ca ag | M1 PAM parental | CHO-K1 Ca antag | CHO parental Ca | OX1R antag-2
COc1ccc2c(=O)cc(CO)oc2c1 | 2 | 1 | 6 | -19 | -4 | 1
CCc1ccccc1N1C(=O)CN(Cc2cc(OC)c(OC)c(OC)c2)C1=S | -6 | 6 | -12 | -10 | -15 | 37*
Cc1ccc[n+](CC(=O)Nc2cc(C(F)(F)F)ccc2N2CCOCC2)c1 | -19 | 1 | 10 | -10 | -9 | 26
NC(=S)NNc1ccnc2cc(Cl)ccc12 | -5 | 1 | -1 | -5 | 2 | -2
Fc1ccc(-[n+]2nc(Nc3ccccc3)sc2-c2c(Cl)cccc2Cl)cc1 | 11 | 15* | 2 | -7 | 34 | 30
O=C(CN1C(=O)CC(c2ccccc2)Sc2ccccc21)NCC1CCCO1 (stereo not drawn) | -9 | 1 | 22 | 0 | -4 | 6
Cc1cccn2c(=O)c3cc(C(=O)NC4CCCC4)c(=N)n(C4CCCCC4)c3nc12 | -13 | 5 | 1 | -7 | -16 | 27
O=C(Nc1nnc(C2=COCCO2)o1)c1ccc([N+](=O)[O-])cc1 | -8 | 0 | 14 | -14 | -8 | 52*
CN(C)S(=O)(=O)N1CCN(CC(=O)Nc2ccc(F)cc2)CC1 | -9 | 0 | 3 | -5 | -4 | -4
COc1cc(-c2n[nH]c(=S)n2/N=C/c2cccn2C)cc(OC)c1OC | 77* | 22* | 2 | -1 | 29 | 2
COc1cc(Cn2c3ccc(NC(=O)NCc4ccc(F)cc4)cc3c(=O)n2C)ccc1F | . | 1 | 6 | -1 | . | .
COc1ccc(S(=O)(=O)N(C)CC(=O)Nc2ccc(C(F)(F)F)cc2)cc1Cl | -8 | 5 | 8 | 0 | 32* | 14
CN(CCOc1ccccc1)C(=O)c1cc([N+](=O)[O-])cc([N+](=O)[O-])c1 | -13 | 1 | 10 | -6 | -9 | 38*
CCOc1ccccc1NC(=O)C(OC(=O)c1ccccc1)c1ccccc1 (stereo not drawn) | 0 | 0 | 20 | -9 | 53* | 18
Cn1cc(C(=O)N/N=C/c2cccc([N+](=O)[O-])c2)c2ccccc21 | 9 | 0 | 14 | -7 | -17 | 43*
CC(=O)c1cccc(N(C(=O)c2ccccn2)C(C(=O)NC2CCCCC2)c2ccccc2)c1 (stereo not drawn) | -29 | 2 | 18 | -12 | -23 | 21
CCOC(=O)c1sc(NC(=O)c2ccc(S(=O)(=O)N(C)C)cc2)cc1C | 6 | 2 | 21 | -6 | -15 | 58*
CC(C)c1ccc(CN(C)CC(O)c2ccccc2)cc1 (stereo not drawn) | -16 | 1 | 13 | -18 | -18 | 16
CN(C(=O)c1cccc(Br)c1)C1CCS(=O)(=O)C1 (stereo not drawn) | 10 | 9 | -7 | 9 | 1 | 19
Cc1ccc(NC(=O)CN(c2ccc(Cl)cc2)S(=O)(=O)c2cc([N+](=O)[O-])ccc2Cl)c(C)c1 | -19 | 0 | -3 | -10 | 2 | 34
CC1=C(C(=O)Nc2ccccc2C(=O)N2CCN(c3ccccc3)CC2)SCCO1 | . | 0 | -16 | 15 | . | .
COc1ccc(NC(=O)/C=C/c2cc(Br)ccc2OC)cc1 | 36 | 0 | 1 | 2 | -22 | 83*
CCc1ccc2c(c1)C(c1ccc([N+](=O)[O-])cc1)=NNC(c1ccc(C)cc1)=N2 | -30 | 18* | 16 | 11 | -22 | 6
COc1ccc(NC(=O)COc2ccccc2C(N)=O)cc1S(=O)(=O)N1CCCCC1 | . | 1 | 12 | -5 | . | .
CCN1/C(=C/c2sc(-c3ccccc3C)c[n+]2C)Sc2ccccc21 | . | 11 | -2 | 34* | . | .
SMILES | OX1R antag-1 | CHO-K1 Ca ag | M1 PAM parental | CHO-K1 Ca antag | CHO parental Ca | OX1R antag-2
CSc1ccccc1NC(=O)C(=O)c1c[nH]c2ccccc12 | -11 | 1 | 14 | 0 | -6 | 48*
COC(=O)CCC(=O)N1CCOCCOCCN(C(=O)CCC(=O)OC)CCOCCOCC1 | -12 | 0 | 18 | -8 | -17 | 17
O=C(CCCOc1ccccc1)NCCc1ccccc1 | 14 | 0 | 12 | -13 | -6 | 7
C=CCN1c2ccccc2C(=O)CS1(=O)=O | -11 | 0 | -10 | -5 | -14 | 9
COc1ccc(N(CC(=O)Nc2ccc(OC)c(Cl)c2)S(=O)(=O)c2c(C)noc2C)cc1 | -3 | 3 | 16 | -5 | 7 | 38
CC(=O)Nc1ccc(S(=O)(=O)N(C)CC(=O)Nc2ccc(Br)cc2F)cc1 | -18 | 2 | -16 | -2 | 67* | 20
COC(=O)CC1C(=O)NCCN1C(=O)c1cc([N+](=O)[O-])ccc1Cl (stereo not drawn) | -29 | 0 | 7 | -4 | 4 | 4
Cc1ccc(-n2nnnc2SCC(=O)NC(C(=O)O)(c2ccccc2)c2ccccc2)cc1C | -13 | 0 | 13 | -4 | -14 | 57*
CCC(=O)N1CCc2cc(S(=O)(=O)NCCC(=O)N3CCN(c4cccc(C)c4)C(C)C3)ccc21 (stereo not drawn) | -7 | 16* | -7 | 20 | -9 | 8
CC(=O)/C=C1\N(C)c2ccc(C)cc2C1(C)C | 6 | 1 | 13 | 12 | 38* | 22
COc1cccc(CNC(=O)CN(c2cc(C)cc(C)c2)S(=O)(=O)c2c(C)noc2C)c1 | -18 | 2 | 21 | -8 | -25 | 46*
O=S(=O)(Nc1c(O)ccc2ccccc12)c1ccccc1 | 6 | 1 | -1 | 2 | -27 | 64*
C[C@H](CO)N1C[C@H](C)[C@@H](CN(C)Cc2ccncc2)Oc2c(NS(=O)(=O)c3ccc(F)cc3)cccc2C1=O | -17 | 1 | 19 | -15 | -10 | 9
OC[C@@H]1CN(Cc2ccc(-c3ccccc3)cc2)C[C@H](n2cnc3c(NCc4ccncc4)ncnc32)O1 | . | 17* | -4 | 8 | . | .
Cc1nnsc1C(=O)NC1CCCc2c1cnn2-c1ccc(C(C)(C)C)cc1 (stereo not drawn) | 12 | 10 | -11 | 13 | 41* | 28
C=C(C)COc1ccc(-c2[nH]ncc2-c2ccc(OC)cc2)c(O)c1 | -6 | 0 | -17 | 6 | 42* | 18
COc1ccc(Cl)cc1NC(=O)CSc1nc2sccc2c(=O)[nH]1 | -17 | 4 | 2 | 1 | -18 | 63*
O=CN/C=C/c1cccc(O)c1 | . | 1 | -6 | -13 | . | .
CN(C)c1ccc(CC(=O)N2CCCCC2c2cc(C(=O)Nc3cccc(C#N)c3)no2)cc1 (stereo not drawn) | . | 2 | -8 | 13 | . | .
Cc1cccc(NC(=O)CN2C(=O)c3ccccc3S2(=O)=O)n1 | -8 | 0 | -30 | 15 | -1 | 2
Cc1ccc(CNC(=S)Nc2ccc(C)c([N+](=O)[O-])c2)cc1 | -5 | 10 | -13 | 29* | 0 | 33
Cc1nc2c(Br)cc(Br)cc2cc1O | -14 | 3 | 1 | -2 | 5 | 55*
O=[N+]([O-])c1cc(S(=O)(=O)Nc2cccc(C(F)(F)F)c2)ccc1-n1nnc2ccccc21 | 45* | 5 | -2 | 17 | 43* | 88*

Compound activity as filed in PubChem.
